Assays:
[1] = system: Human immunodeficiency virus 1; experiment: Antiviral activity against wild type HIV1 3B infected in human CEM cells assessed as inhibition of virus-induced cytopathicity after 4 days by microscopic analysis; format: functional, organism-based; settings: Human immunodeficiency virus 1, 3B, CCRF-CEM, 96 h
How it was run: (§1)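 CEM cells (~3 × 10⁵ cells/mL) infected with ~100 CCID₅₀ virus per mL, seeded into wells with compound dilutions. Syncytia (giant cell) formation scored microscopically after 4 days at 37 °C. EC₅₀ is the concentration protecting cells by 50%. Values are means of two experiments in triplicate.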

[2] = Cytotoxicity against human CEM cells by coulter counter analysis; format: cell-based; settings: CEM (CCRF-CEM) cells
How it was run: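 Mock-infected CEM cultures with compound, cell number counted by Coulter counter as percent of untreated control. CC₅₀ (50% reduction in proliferation) was read from plots against concentration. Values are means of two experiments in triplicate.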

[3] = molecular target: Human immunodeficiency virus type 1 reverse transcriptase (Human immunodeficiency virus 1, UniProt Q72547, K103N); experiment: Inhibition of HIV1 reverse transcriptase K103N mutant expressed in Escherichia coli assessed as incorporation of [3H]dTTP into poly(rA)/oligo(dT) by scintillation counting
How it was run: (§2)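 The RT was recombinant p66(His)/p51 heterodimer, mutant form, expressed in E. coli. TCA-precipitable radioactivity on GF/C filters was read by scintillation. IC50 is the concentration giving 50% inhibition.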

[4] = molecular target: Human immunodeficiency virus type 1 reverse transcriptase (Human immunodeficiency virus 1, UniProt Q72547, L100I); experiment: Inhibition of HIV1 reverse transcriptase L100I mutant expressed in Escherichia coli assessed as incorporation of [3H]dTTP into poly(rA)/oligo(dT) by scintillation counting; how it was run: as §2
[5] = molecular target: Human immunodeficiency virus type 1 reverse transcriptase (Human immunodeficiency virus 1, UniProt Q72547); experiment: Inhibition of HIV1 wild type reverse transcriptase expressed in Escherichia coli assessed as incorporation of [3H]dTTP into poly(rA)/oligo(dT) by scintillation counting
How it was run: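 Template was poly(rA)/oligo(dT) 10:1 (0.3 μM 3′-OH ends) with 10 μM [³H]dTTP, at 37 °C. TCA-precipitable counts were taken on GF/C filters. IC₅₀ is 50% inhibition of RT activity.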

[6] = molecular target: Human immunodeficiency virus type 1 reverse transcriptase (Human immunodeficiency virus 1, UniProt Q72547, Y181I); experiment: Inhibition of HIV1 reverse transcriptase Y181I mutant expressed in Escherichia coli assessed as incorporation of [3H]dTTP into poly(rA)/oligo(dT) by scintillation counting; how it was run: as §2
[7] = Selectivity index, CC50 for human CEM cells to IC50 for HIV1 3B; format: functional, CCRF-CEM
How it was run: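 Ratio of CC₅₀ (Coulter count, mock-infected CEM) to EC₅₀ (CEM, HIV-1 IIIB, microscopic syncytia scoring at day 4).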

[8] = system: Human immunodeficiency virus 2; experiment: Antiviral activity against HIV2 isolate ROD infected in human CEM cells assessed as inhibition of virus-induced cytopathicity after 4 days by microscopic analysis; format: functional, organism-based; settings: Human immunodeficiency virus 2, ISOLATE ROD, CCRF-CEM, 96 h; how it was run: as §1

| Compound | EC50 [1] | CC50 [2] | IC50 [3] | IC50 [4] | IC50 [5] | IC50 [6] | Selectivity Index [7] | EC50 [8] |
| --- | --- | --- | --- | --- | --- | --- | --- | --- |
| Cc1cc(C)cc(S(=O)(=O)c2c(C(=O)NCCN3CCOCC3)[nH]c3ccc(Br)cc23)c1 | 0.17 µM | 409 µM | 1.36 µM | 0.108 µM | 0.063 µM | > 40 µM | 2406 | > 50 µM |
| O=C1Nc2ccc(Cl)cc2[C@@](C#CC2CC2)(C(F)(F)F)O1 [EFAVIRENZ] | 0.0015 µM | > 10000 µM |  |  |  |  | >6667 | > 10 µM |
| Cc1cc(C)cc(S(=O)(=O)c2c(C(=O)NCCn3cccc3)[nH]c3ccc(Br)cc23)c1 | 0.0064 µM | 146 µM |  |  |  |  | 22813 | > 10 µM |
| Cc1cc(C)cc(S(=O)(=O)c2c(C(=O)NCCOc3ccccc3)[nH]c3ccc(Cl)c(F)c23)c1 | 0.019 µM | 11 µM | 18.5 µM | 0.068 µM | 0.066 µM | > 40 µM | 549 | > 2 µM |
| Cc1cc(C)cc(S(=O)(=O)c2c(C(=O)NCCN3CCOCC3)[nH]c3ccc(Cl)c(F)c23)c1 | 0.013 µM | 11 µM | 6.37 µM | 0.747 µM | 0.711 µM | > 40 µM | 846 | > 10 µM |
| Cc1cc(C)cc(S(=O)(=O)c2c(C(=O)NCCOc3ccccc3)[nH]c3ccc(Br)cc23)c1 | 0.029 µM | > 500 µM | > 40 µM | > 40 µM | 4.72 µM | > 40 µM | >17241 | > 25 µM |
| Cc1cc(C)cc(S(=O)(=O)c2c(C(=O)NCCc3ccccc3)[nH]c3ccc(Br)cc23)c1 | 0.014 µM | 409 µM | 1.68 µM | 0.023 µM | 0.128 µM | > 40 µM | 29214 | > 2 µM |
| Cc1cc(C)cc(S(=O)(=O)c2c(C(=O)NCCn3cccc3)[nH]c3ccc([N+](=O)[O-])cc23)c1 | 0.0069 µM | 226 µM | 0.272 µM | 0.023 µM | 0.034 µM | > 40 µM | 32754 | > 50 µM |
| Cc1cc(C)cc(S(=O)(=O)c2c(C(=O)NCCN3CCCC3)[nH]c3ccc(Cl)c(F)c23)c1 | 0.028 µM | 6.4 µM | 2.41 µM | 1.55 µM | 0.158 µM | > 40 µM | 229 | > 2 µM |
| Cc1cc(C)cc(S(=O)(=O)c2c(C(=O)NCN3CCOCC3)[nH]c3ccc([N+](=O)[O-])cc23)c1 | 0.0058 µM | 46 µM | 0.864 µM | 0.099 µM | 0.15 µM | 1.6 µM | 7931 | ≥ 10 µM |
| Cc1cc(C)cc(S(=O)(=O)c2c(C(=O)NCN3CCCC3)[nH]c3ccc([N+](=O)[O-])cc23)c1 | 0.0025 µM | 12 µM | 0.287 µM | 0.054 µM | 0.034 µM | 1.02 µM | 4800 | 7.8 µM |
| Cc1cc(C)cc(S(=O)(=O)c2c(C(=O)NCN3CCCC3)[nH]c3ccc(Br)cc23)c1 | 0.0013 µM | 9.6 µM | 0.067 µM | 0.014 µM | 0.008 µM | 0.418 µM | 7385 | > 2 µM |
| Cc1cc(C)cc(S(=O)(=O)c2c(C(=O)NCCn3cccc3)[nH]c3ccc(Cl)c(F)c23)c1 | 0.0055 µM | 9.8 µM | 0.17 µM | 0.03 µM | 0.018 µM | 3.7 µM | 1782 | > 10 µM |
| Cc1ccnc2c1NC(=O)c1cccnc1N2C1CC1 [NEVIRAPINE] | 0.0192 µM | > 10000 µM |  |  |  |  | >520 | > 10 µM |
| Cc1cc(C)cc(S(=O)(=O)c2c(C(=O)NCCN3CCOCC3)[nH]c3ccc([N+](=O)[O-])cc23)c1 | 0.008 µM | 42 µM | > 40 µM | 0.421 µM | 0.055 µM | > 40 µM | 5250 | 4.9 µM |
| Cc1cc(C)cc(S(=O)(=O)c2c(C(=O)NCN3CCCC3)[nH]c3ccc(Cl)c(F)c23)c1 | 0.0039 µM | 9.3 µM |  |  |  |  | 2385 | > 2 µM |
| Cc1cc(C)cc(S(=O)(=O)c2c(C(=O)NCc3ccccc3)[nH]c3ccc(Cl)c(F)c23)c1 | 0.0058 µM | 15 µM | 0.144 µM | 0.04 µM | 0.04 µM | > 40 µM | 2586 | > 2 µM |
| Cc1cc(C)cc(S(=O)(=O)c2c(C(=O)NCCOc3ccccc3)[nH]c3ccc([N+](=O)[O-])cc23)c1 | 0.029 µM | > 500 µM | > 40 µM | > 40 µM | 0.95 µM | > 40 µM | >17241 | > 2 µM |
| Cc1cc(C)cc(S(=O)(=O)c2c(C(=O)NCCN3CCCC3)[nH]c3ccc(Br)cc23)c1 | 0.016 µM | 5.6 µM | 0.697 µM | 0.315 µM | 0.065 µM | > 40 µM | 351 | > 2 µM |
| Cc1cc(C)cc(S(=O)(=O)c2c(C(=O)NCN3CCCCC3)[nH]c3ccc(Br)cc23)c1 | 0.0037 µM | 10 µM | 0.125 µM | 0.019 µM | 0.03 µM | 0.497 µM | 2703 | > 2 µM |
| Cc1cc(C)cc(S(=O)(=O)c2c(C(=O)NCCc3ccccc3)[nH]c3ccc([N+](=O)[O-])cc23)c1 | 0.0068 µM | > 500 µM | > 40 µM | 0.04 µM | 0.06 µM | > 40 µM | >72529 | > 50 µM |
| Cc1cc(C)cc(S(=O)(=O)c2c(C(=O)NCCN3CCOCC3)[nH]c3ccc(Cl)cc23)c1 | 0.0088 µM | 50 µM | 6.68 µM | 0.225 µM | 0.099 µM | > 40 µM | 5682 | > 2 µM |
| Cc1cc(C)cc(S(=O)(=O)c2c(C(=O)NCN3CCOCC3)[nH]c3ccc(Br)cc23)c1 | 0.0034 µM | 35 µM | 0.863 µM | 0.1 µM | 0.168 µM | 4.3 µM | 10294 | > 10 µM |
| Cc1cc(C)cc(S(=O)(=O)c2c(C(=O)NCN3CCOCC3)[nH]c3ccc(Cl)c(F)c23)c1 | 0.0025 µM | 38 µM | 1.17 µM | 0.241 µM | 0.08 µM | 10.2 µM | 15200 | > 10 µM |
| Cc1cc(C)cc(S(=O)(=O)c2c(C(=O)NCN3CCCCC3)[nH]c3ccc(Cl)c(F)c23)c1 | 0.0039 µM | 32 µM |  |  |  |  | 8205 | > 10 µM |
| Cc1cc(C)cc(S(=O)(=O)c2c(C(=O)NCCc3ccccc3)[nH]c3ccc(Cl)c(F)c23)c1 | 0.014 µM | 17 µM |  |  |  |  | 1214 | > 10 µM |

— ChEMBL document CHEMBL1765016, “Indolylarylsulfones as HIV-1 non-nucleoside reverse transcriptase inhibitors: new cyclic substituents at indole-2-carboxamide” (J Med Chem, 2011)
